Results: ChEMBL document CHEMBL5150021, “Identification of 5-(Aryl/Heteroaryl)amino-4-quinolones as Potent Membrane-Disrupting Agents to Combat Antibiotic-Resistant Gram-Positive Bacteria” (J Med Chem, 2022)
Values after ≈ are worked out from the molar mass of the structure shown. Active and inactive are the calls of the source. The rule behind the calls is not given here.

How the values were obtained:
Staphylococcus aureus [1] = assay: Antibacterial activity against methicillin-resistant Staphylococcus aureus COL assessed as inhibition of bacterial growth incubated for 24 hrs by CLSI based method; type: functional
How it was run: (§1)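 Broth microdilution per CLSI. Equal volume of twofold serial compound dilutions added. Incubated stationary at 37 °C for 24 h. MIC taken as lowest concentration giving complete inhibition of visible growth. Oxacillin control for Gram-positives, ceftriaxone for Gram-negatives.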

Cell membrane [2] = assay: Induction of cell membrane damage in Staphylococcus aureus USA300 assessed as membrane wrinkling at 1 times MIC measured after 1 hrs by TEM analysis
How it was run: (§2)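 Fixed in glutaraldehyde/paraformaldehyde in cacodylate pH 7.4, post-fixed with osmium tetroxide, stained with uranyl acetate, resin-embedded, thin-sectioned and imaged by TEM.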

Staphylococcus aureus [3] = assay: Antibacterial activity against methicillin-resistant Staphylococcus aureus MW2 assessed as inhibition of bacterial growth incubated for 24 hrs by CLSI based method; type: functional; how it was run: as §1
Staphylococcus aureus [4] = assay: Antibacterial activity against methicillin resistant Staphylococcus aureus FPR3757 assessed as inhibition of bacterial growth incubated for 24 hrs by CLSI based method; type: functional; details: read-out: MIC100
How it was run: (§3)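 It was mixed 1:1 with twofold serial compound dilutions and incubated stationary at 37 °C for 24 h. MIC was the lowest concentration giving complete inhibition of observable growth, with an oxacillin control.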

Candida albicans = assay: Antifungal activity against Candida albicans SC5314 assessed as inhibition of bacterial growth incubated for 24 hrs by CLSI based method; type: functional
How it was run: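 Broth microdilution per CLSI. It is mixed 1:1 with twofold serial compound dilutions and incubated stationary at 35 °C for 24 h. MIC is read as the lowest concentration with no observable growth.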

Staphylococcus aureus [5] = assay: Antibacterial activity against community-associated methicillin-resistant Staphylococcus aureus USA300 FPR3757 assessed as inhibition of bacterial growth incubated for 24 hrs by CLSI based method; type: functional; how it was run: as §3
Vero [6] = assay: Cytotoxicity against African green monkey Vero cells assessed as increase in LDH release at 30 uM incubated for 24 hrs relative to control; type: toxicity, cell-based; details: chlorocebus sabaeus
How it was run: (§4)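 Confluent Vero cells (maintained in RPMI 1640 + 10% FBS, 37 °C, 5% CO2) exposed to compound at 0.47–30 μM (twofold dilutions) in serum-free medium for 24 h at 37 °C. LDH in supernatant is measured colorimetrically at 490 nm and expressed as percent of 2% detergent positive control.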

Vero [7] = assay: Cytotoxicity against African green monkey Vero cells assessed as increase in LDH release at 0.47 to 30 uM incubated for 24 hrs; type: toxicity, cell-based; details: chlorocebus sabaeus, dose 0.47-30 µM; how it was run: as §4
Staphylococcus aureus [8] = assay: microbe, parasite or virus in culture; details: USA300 FPR3757, 24 h
Staphylococcus aureus [9] = assay: Antibacterial activity against methicillin resistant Staphylococcus aureus FPR3757 assessed as inhibition of bacterial growth incubated for 24 hrs in presence of 10% FBS by CLSI based method; type: functional
How it was run: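 CLSI broth microdilution against MRSA FPR3757 (USA300) in Mueller–Hinton broth supplemented with 10% serum (fetal bovine or mouse). Inoculum 10⁶ CFU/mL with twofold serial compound dilutions, stationary incubation at 37 °C for 24 h. MIC read as lowest concentration with complete inhibition of visible growth.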

Enterococcus faecalis [10] = assay: Antibacterial activity against Enterococcus faecalis DHMC #1 assessed as inhibition of bacterial growth incubated for 24 hrs by CLSI based method; type: functional; how it was run: as §1
Cell membrane [11] = assay: Induction of cell membrane damage in Staphylococcus aureus USA300 assessed as mesosome-like membrane inclusions at 1 times MIC measured after 1 hrs by TEM analysis; how it was run: as §2
Staphylococcus aureus [12] = assay: Antibacterial activity against methicillin-resistant Staphylococcus aureus N315 assessed as inhibition of bacterial growth incubated for 24 hrs by CLSI based method; type: functional; how it was run: as §1
Cell membrane [13] = assay: Induction of cell membrane damage in Staphylococcus aureus USA300 assessed as cross-wall-septum formation with reduced splitting at 1 times MIC measured after 10 mins by TEM analysis; type: subcellular
Enterococcus faecalis [14] = assay: Antibacterial activity against Enterococcus faecalis ATCC700802 assessed as inhibition of bacterial growth incubated for 24 hrs by CLSI based method; type: functional; how it was run: as §1
[15] = system: Staphylococcus epidermidis; assay: Antibacterial activity against Staphylococcus epidermidis NIF104008 assessed as inhibition of bacterial growth incubated for 24 hrs by CLSI based method; type: functional; how it was run: as §1
Staphylococcus aureus [16] = assay: Antibacterial activity against methicillin-resistant Staphylococcus aureus NRS71 assessed as inhibition of bacterial growth incubated for 24 hrs by CLSI based method; type: functional; how it was run: as §1
Enterobacter cloacae = assay: Antibacterial activity against Enterobacter cloacae ND-21 assessed as inhibition of bacterial growth incubated for 24 hrs by CLSI based method; type: functional; how it was run: as §1
Klebsiella pneumoniae = assay: Antibacterial activity against Klebsiella pneumoniae 7117 assessed as inhibition of bacterial growth incubated for 24 hrs by CLSI based method; type: functional; how it was run: as §1
Erythrocyte = assay: Hemolytic activity in sheep erythrocytes at 32 ug/ml incubated for 1 hr; type: toxicity, cell-based, Ovis aries; details: dose 32 µg/ml
How it was run: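 4% sheep erythrocytes mixed 1:1 with twofold serial compound dilutions in PBS, incubated stationary 1 h at 37 °C, then centrifuged at 500g for 5 min. Supernatant A540 is measured and percent hemolysis is calculated relative to DMSO vehicle (0%) and Triton X-100 (100%). Triplicate, mean ± SD.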

Enterococcus faecium [17] = assay: Antibacterial activity against Enterococcus faecium ATCC19579 assessed as inhibition of bacterial growth incubated for 24 hrs by CLSI based method; type: functional; how it was run: as §1
Cell membrane [18] = assay: Induction of cell membrane damage in Staphylococcus aureus USA300 assessed as bulging of the septum at 1 times MIC measured after 1 hrs by TEM analysis; how it was run: as §2
[19] = Protein binding in human plasma at […] incubated for 4 hrs under shaking condition by LC-MS/MS based equilibrium dialysis method; type: ADME, cell-free
How it was run: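 Rapid equilibrium dialysis (8k MWCO). Compound is spiked into human plasma at 10 μg/mL and dialysed against DPBS pH 7.4 with shaking for 4 h at 37 °C. Matrices are matched, proteins precipitated with methanol containing internal standard, and both chambers quantified by LC-MS/MS against a calibration curve. Percent free and bound are calculated from chamber concentrations.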

Enterococcus faecium [20] = assay: Antibacterial activity against Enterococcus faecium DHMC #1 assessed as inhibition of bacterial growth incubated for 24 hrs by CLSI based method; type: functional; how it was run: as §1
Escherichia coli = assay: Antibacterial activity against Escherichia coli DHMC-1 assessed as inhibition of bacterial growth incubated for 24 hrs by CLSI based method; type: functional; how it was run: as §1
[21] = system: Staphylococcus epidermidis; assay: Antibacterial activity against Staphylococcus epidermidis NIF104003 assessed as inhibition of bacterial growth incubated for 24 hrs by CLSI based method; type: functional; how it was run: as §1
Staphylococcus simulans [22] = assay: Antibacterial activity against Staphylococcus simulans assessed as inhibition of protein synthesis at 5 times MIC measured upto 60 mins by [3H]-L-isoleucine incorporation based scintillation counter analysis; type: functional; details: 1 h
How it was run: (§5)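 Aliquots taken 0–60 min, precipitated with ice-cold 10% TCA, filtered, washed, scintillation counted. Percent inhibition is relative to DMSO control at 60 min; triplicate.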

Staphylococcus simulans [23] = assay: Antibacterial activity against Staphylococcus simulans assessed as inhibition of cell wall synthesis at 5 times MIC measured upto 60 mins by [3H]-glucosamine incorporation based scintillation counter analysis; type: functional; details: 1 h; how it was run: as §5
Staphylococcus simulans [24] = assay: Antibacterial activity against Staphylococcus simulans assessed as inhibition of RNA synthesis at 5 times MIC measured upto 60 mins by [3H]-uridine incorporation based scintillation counter analysis; type: functional; details: 1 h; how it was run: as §5
Staphylococcus simulans [25] = assay: Antibacterial activity against Staphylococcus simulans assessed as inhibition of DNA synthesis at 5 times MIC measured upto 60 mins by [3H]-thymidine incorporation based scintillation counter analysis; type: functional; details: 1 h; how it was run: as §5
Staphylococcus simulans [26] = assay: Antibacterial activity against Staphylococcus simulans assessed as inhibition of protein synthesis at 0.5 to 5 times MIC measured upto 60 mins by [3H]-L-isoleucine incorporation based scintillation counter analysis; type: functional, organism-based; details: DDE = dose-dependent effect
How it was run: (§6)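 S. simulans was grown in cation-adjusted Mueller–Hinton medium at 37 °C. […] Samples were taken at 0–60 min, precipitated with ice-cold 10% TCA, filtered and counted. Inhibition at 60 min is relative to DMSO control; triplicate.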

Staphylococcus simulans [27] = assay: Antibacterial activity against Staphylococcus simulans assessed as inhibition of RNA synthesis at 0.5 to 5 times MIC measured upto 60 mins by [3H]-uridine incorporation based scintillation counter analysis; type: functional, organism-based; details: DDE = dose-dependent effect; how it was run: as §6
Staphylococcus simulans [28] = assay: Antibacterial activity against Staphylococcus simulans assessed as inhibition of DNA synthesis at 0.5 to 5 times MIC measured upto 60 mins by [3H]-thymidine incorporation based scintillation counter analysis; type: functional, organism-based; details: DDE = dose-dependent effect; how it was run: as §6
[29] = Kinetic aqueous solubility of the compound in DPBS at pH 7.4 at 100 ug/ml measured after 6 hrs by LC-MS/MS analysis; type: physicochemical; details: DPBS, pH 7.4, dose 100 µg/ml, read-out: Kinetic_solubility

Row | SMILES | MIC (Staphylococcus aureus [1]) [µg/mL] | MIC (Staphylococcus aureus [3]) [µg/mL] | MIC (Staphylococcus aureus [4]) [µg/mL] | MIC (Candida albicans) [µg/mL] | MIC (Staphylococcus aureus [5]) [µg/mL] | Activity (Vero [6]) [%] | Activity (Vero [7]) | MBC (Staphylococcus aureus [8]) [µg/mL] | MIC (Staphylococcus aureus [9]) [µg/mL] | MIC (Enterococcus faecalis [10]) [µg/mL] | MIC (Staphylococcus aureus [12]) [µg/mL] | MIC (Enterococcus faecalis [14]) [µg/mL] | MIC [15] [µg/mL] | MIC (Staphylococcus aureus [16]) [µg/mL] | MIC (Enterobacter cloacae) [µg/mL] | MIC (Klebsiella pneumoniae) [µg/mL] | MIC (Enterococcus faecium [17]) [µg/mL] | PPB [19] [%] | MIC (Enterococcus faecium [20]) [µg/mL] | MIC (Escherichia coli) [µg/mL] | further results
1 | O=c1cc(C(F)(F)F)[nH]c2cc(C(F)(F)F)cc(N[C@H]3CC[C@H](C(F)(F)F)CC3)c12 | < 0.06 | 0.125 (≈ 0.28 µM) | 0.125 (≈ 0.28 µM) | > 256 | 0.5 (≈ 1.12 µM) | 20 | Non-Toxic | 4 (≈ 8.96 µM) | 4 | 0.125 (≈ 0.28 µM) | 0.125 (≈ 0.28 µM) | 2 (≈ 4.48 µM) | 0.125 (≈ 0.28 µM) | 0.0625 (≈ 0.14 µM) | > 128 | > 128 | 0.25 (≈ 0.56 µM) | 99.9 | 0.25 (≈ 0.56 µM) | > 128 | Activity (Cell membrane [2]): Active; Activity (Cell membrane [11]): Active; Activity (Cell membrane [13]): Active; Activity (Erythrocyte): Non-Toxic; Activity (Cell membrane [18]): Active; MIC [21]: 0.125 µg/mL (≈ 0.28 µM)
2 | FC(F)(F)c1ccc2c(Nc3ccc(Cl)c(Cl)c3)cc(C(F)(F)F)nc2c1 | 0.25 (≈ 0.588 µM) | 0.125 (≈ 0.294 µM) | 0.0625 (≈ 0.147 µM) | > 256 | 0.0625 (≈ 0.147 µM) | – | – | 2 (≈ 4.7 µM) | 8 | 0.25 (≈ 0.588 µM) | 0.25 (≈ 0.588 µM) | 0.5 (≈ 1.18 µM) | 0.125 (≈ 0.294 µM) | 0.25 (≈ 0.588 µM) | > 128 | > 128 | 0.125 (≈ 0.294 µM) | – | 0.25 (≈ 0.588 µM) | > 128 | inhibition (INH) (Staphylococcus simulans [22]): 100%; inhibition (INH) (Staphylococcus simulans [23]): 100%; inhibition (INH) (Staphylococcus simulans [24]): 100%; inhibition (INH) (Staphylococcus simulans [25]): 100%; inhibition (Staphylococcus simulans [26]): Dde; inhibition (Staphylococcus simulans [27]): Dde; inhibition (Staphylococcus simulans [28]): Dde; MIC [21]: 0.25 µg/mL (≈ 0.588 µM)
3 | O=c1cc(C(F)(F)F)[nH]c2cc(C(F)(F)F)cc(Nc3ccc(F)cn3)c12 | – | – | 0.125 (≈ 0.319 µM) | – | – | 20 | Non-Toxic | – | – | – | – | – | – | – | – | – | – | 99.8 | – | – | solubility kinetic at 6 h [29]: 1 µg/mL (≈ 2.56 µM)
